What is called IC50 is the concentration that inhibits the measured activity by half.

Experimental findings from ChEMBL document CHEMBL4033616, “Identification of spirobisnaphthalene derivatives with anti-tumor activities from the endophytic fungus Rhytidhysteron rufulum AS21B” (Bioorg Med Chem, 2017) are described below.

In one test the test system is NCI-H1975. Put plainly: Cytotoxicity against human NCI-H1975 cells assessed as decrease in cell viability after 72 hrs by CellTiter-Glo assay. Type of test: functional, cell-based. As to conditions: NCI-H1975, 72 h. In short, it runs like this: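 NSCLC H1975 cells grown to exponential phase in RPMI 1640 with 10% (v/v) fetal calf serum, humidified 5% CO2. Seeded cells were exposed to compounds at the indicated concentrations for 72 h at 37 °C. Viability was read as the ATP level in living cells (CellTiter-Glo).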

A further test concerns Ramos. The experiment in a line: Cytotoxicity against human Ramos cells assessed as decrease in cell viability after 24 hrs by CellTiter-Glo assay. Type of test: functional, cell-based. The method in brief:
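Human lymphoma Ramos cells, expanded to exponential growth in RPMI 1640 plus 10% (v/v) fetal calf serum under humidified 5% CO2. Seeded cells were treated with compounds at the indicated concentrations, 37 °C, 24 h. Viability was measured from the cellular ATP level with the CellTiter-Glo kit.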

Molecules are shown by their SMILES. Where only a bound is given, the exact number is not on record here.

`CO[C@@H]1CC(=O)C2=CCCC3(Oc4cccc5cccc(c45)O3)[C@@H]2[C@@H]1O`: the IC50 with NCI-H1975 came to 10.2 µM; in the test with Ramos, 0.461 µM.

Consider `O=C1C=C[C@@H](O)[C@@H]2C1=CCCC21Oc2cccc3cccc(c23)O1`, for which the half-maximal inhibitory concentration (IC50) in the test on NCI-H1975 was determined as 1.17 µM; with Ramos it was 0.048 µM.

`O=C1C2=CCCC3(Oc4cccc5cccc(c45)O3)[C@@H]2[C@H](O)[C@@H]2O[C@H]12`: the IC50 was found to be 7.3 µM in the test on NCI-H1975 and 18 µM with Ramos.

On to `O=C1C=C[C@]2(Oc3cccc4c(O)ccc(c34)O2)c2ccccc21`, for which the IC50 in the test on NCI-H1975 is over 100 µM; in the test with Ramos it was 15 µM.

For `O=C1CC[C@]23Oc4ccc(O)c5c4[C@@](C=CC5=O)(Oc4cccc1c42)O3`, the concentration for half-maximal inhibition (IC50) with NCI-H1975 is over 100 µM; in the test on Ramos it was 82.9 µM.

Regarding `CC(=O)O[C@@H]1C=CC(=O)C2=CCCC3(Oc4cccc5cccc(c45)O3)[C@@H]21`, the IC50 in the test on NCI-H1975 came to 0.252 µM; in the test with Ramos, 0.018 µM.

Regarding `CO[C@H]1CCC2(Oc3cccc4cccc(c34)O2)C2=C1C(=O)C=CC2=O`, the values for the IC50 in the test with NCI-H1975 and in the test on Ramos were over 100 µM and 31.7 µM, respectively.

As to `O[C@H]1[C@@H]2[C@H]([C@@H](O)CCC23Oc2cccc4cccc(c24)O3)[C@@H](O)C[C@@H]1O`, the IC50 in the test on NCI-H1975 and in the test with Ramos was over 100 µM in each case.

As to `Oc1cccc2c1[C@@H](O)CCC21Oc2cccc3cccc(c23)O1`, the IC50 in the test with NCI-H1975 and in the test with Ramos was over 100 µM in each case.

As for `O=C1CCC(O)c2cccc(O)c21` (stereo unspecified) [4,8-DIHYDROXY-1-TETRALONE], the results for the IC50 with NCI-H1975 and in the test with Ramos were 50 µM and 23.1 µM, respectively.

With `CN(C)C/C=C/C(=O)Nc1cc2c(Nc3ccc(F)c(Cl)c3)ncnc2cc1O[C@H]1CCOC1` [AFATINIB], the IC50 in the test with NCI-H1975 was determined as 1.97 µM.

Turning to `C=CC(=O)N1CCC[C@@H](n2nc(-c3ccc(Oc4ccccc4)cc3)c3c(N)ncnc32)C1` [IBRUTINIB], in the test on Ramos, the half-maximal inhibitory concentration (IC50) was determined as 28.7 µM.

`O=C1CCC2(Oc3cccc4cccc(c34)O2)c2cccc(O)c21` [PALMARUMYCIN CP2]: the results for the IC50 in the test on NCI-H1975 and in the test with Ramos were over 100 µM and 18 µM, respectively.

`O=C1CCC2(Oc3cccc4cccc(c34)O2)c2c(O)ccc(O)c21` [PALMARUMYCIN CP17]: the IC50 was over 100 µM in the test with NCI-H1975 and 33.1 µM in the test on Ramos.
